Laboratory results reported in ChEMBL document CHEMBL1629563, “Pharmacokinetic and safety evaluation of BILR 355, a second-generation nonnucleoside reverse transcriptase inhibitor, in healthy volunteers” (Antimicrob Agents Chemother, 2008).

What was measured:
[1] = system: Homo sapiens; assay: Toxicity in healthy human assessed as occurrence of vomiting at 75 mg, po administered as single dose relative to control; type: organism-based; settings: in vivo
[2] = system: Homo sapiens; assay: Toxicity in healthy human assessed as occurrence of increase in alanine aminotransferase level at 12.5 mg, po administered as single dose relative to control; type: organism-based; settings: in vivo
[3] = system: Homo sapiens; assay: Toxicity in healthy human assessed as occurrence of maculopapular rash at 75 mg, po administered as single dose relative to control; type: organism-based; settings: in vivo
[4] = system: Homo sapiens; assay: Toxicity in healthy human assessed as occurrence of maculopapular rash at 100 mg, po administered as single dose relative to control; type: organism-based; settings: in vivo
[5] = system: Homo sapiens; assay: Toxicity in healthy human assessed as occurrence of constipation at 50 mg, po administered as single dose relative to control; type: organism-based; settings: in vivo
[6] = system: Homo sapiens; assay: Toxicity in healthy human assessed as occurrence of flatulence at 1 mg, po administered as single dose relative to control; type: organism-based; settings: in vivo
[7] = system: Homo sapiens; assay: Toxicity in healthy human assessed as occurrence of herpes simplex at 5 mg, po administered as single dose relative to control; type: organism-based; settings: in vivo
[8] = system: Homo sapiens; assay: Toxicity in healthy human assessed as occurrence of frequent bowel movements at 50 mg, po administered as single dose relative to control; type: organism-based; settings: in vivo
[9] = Apparent oral clearance in healthy human at 12.5 mg, po administered as single dose coadministered with 100 mg of ritonavir; type: ADME, organism-based; settings: in vivo
Method in brief: (§1)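 Healthy male volunteers, fasted. Ritonavir 100 mg given 10 h before and again together with single oral BILR 355 in PEG solution. EDTA plasma sampled predose to 144 h. LC-MS/MS assay after protein precipitation. Noncompartmental analysis, AUC by linear up/log down trapezoidal rule; Vss = CL/F·(MRTp.o. − 1/Ka).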

[10] = Apparent oral clearance in healthy human at 87.5 mg, po administered as single dose coadministered with 100 mg of ritonavir; type: ADME, organism-based; settings: in vivo; method in brief: as §1
[11] = Mean residence time in healthy human at 25 mg, po administered as single dose coadministered with 100 mg of ritonavir; type: ADME, organism-based; settings: in vivo
[12] = Mean residence time in healthy human at 50 mg, po administered as single dose coadministered with 100 mg of ritonavir; type: ADME, organism-based; settings: in vivo
[13] = Mean residence time in high fat fed healthy human at 50 mg, po administered as single dose coadministered with 100 mg of ritonavir; type: ADME, organism-based; settings: in vivo
[14] = Apparent volume of distribution in terminal phase in healthy human at 25 mg, po administered as single dose coadministered with 100 mg of ritonavir; type: ADME, organism-based; settings: in vivo, read-out: Vz/F
Method in brief: (§2)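 Healthy male volunteers, fasted overnight, got one oral dose of BILR 355 in PEG solution with 200 ml water. Ritonavir 100 mg was given 10 h before and again with the dose. Plasma was sampled (EDTA) from predose to 144 h and assayed by validated LC-MS/MS. Cmax and Vz/F came from noncompartmental analysis. Vss/F = CL/F·(MRTp.o. − 1/Ka), with Ka from compartmental modelling.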

[15] = Apparent volume of distribution in terminal phase in healthy human at 37.5 mg, po administered as single dose coadministered with 100 mg of ritonavir; type: ADME, organism-based; settings: in vivo, read-out: Vz/F; method in brief: as §2
[16] = Apparent volume of distribution in terminal phase in healthy human at 87.5 mg, po administered as single dose coadministered with 100 mg of ritonavir; type: ADME, organism-based; settings: in vivo, read-out: Vz/F; method in brief: as §2
[17] = Apparent volume of distribution in terminal phase in high fat fed healthy human at 50 mg, po administered as single dose coadministered with 100 mg of ritonavir; type: ADME, organism-based; settings: in vivo, read-out: Vz/F
Method in brief: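 Fed cohort: healthy males ate an FDA-recipe high-fat breakfast (about 150/250/500-600 cal from protein/carbohydrate/fat) 30 min before a 50 mg oral dose of BILR 355 in PEG solution. Ritonavir 100 mg was given 10 h before and with the dose. Plasma was sampled over 144 h and assayed by LC-MS/MS. Noncompartmental analysis gave Cmax and Vz/F. Vss/F = CL/F·(MRTp.o. − 1/Ka).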

[18] = Apparent volume of distribution at steady state in healthy human at 37.5 mg, po administered as single dose coadministered with 100 mg of ritonavir; type: ADME, organism-based; settings: in vivo, read-out: Vss/F; method in brief: as §2
[19] = system: Homo sapiens; assay: Ratio of AUC (0 to infinity) in human at 25 mg, po in presence of 100 mg of ritonavir to AUC (0 to infinity) in human at 25 mg, po; type: ADME, organism-based; settings: in vivo
[20] = system: Homo sapiens; assay: Toxicity in healthy human assessed as occurrence of diarrhea at 5 mg, po administered as single dose coadministered with 100 mg of ritonavir; type: organism-based; settings: in vivo
[21] = system: Homo sapiens; assay: Toxicity in healthy human assessed as occurrence of maculopapular rash at 5 mg, po administered as single dose coadministered with 100 mg of ritonavir; type: organism-based; settings: in vivo
[22] = system: Homo sapiens; assay: Toxicity in healthy human assessed as occurrence of maculopapular rash at 62.5 mg, po administered as single dose coadministered with 100 mg of ritonavir; type: organism-based; settings: in vivo
[23] = AUC (0 to last) in healthy human at 5 mg, po administered as single dose; type: ADME, organism-based; design: dose 5 mg, time 0 - last, route oral; settings: plasma
Method in brief: (§3)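 Healthy male volunteers, six active plus two placebo per dose group, single oral dose in PEG solution with 200 ml water after overnight fast; breakfast 60 to 90 min post-dose. EDTA plasma sampled predose to 144 h. Assayed by validated LC-MS/MS after protein precipitation. Noncompartmental analysis, AUC by linear up/log down trapezoidal rule; Vss = CL/F·(MRTp.o. − 1/Ka).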

[24] = AUC (0 to last) in healthy human at 12.5 mg, po administered as single dose; type: ADME, organism-based; design: dose 12.5 mg, route oral, time 0 - last; settings: plasma; method in brief: as §3
[25] = Tmax in healthy human at 75 mg, po administered as single dose; type: ADME, organism-based; settings: in vivo
[26] = Half life in healthy human at 5 mg, po administered as single dose; type: ADME, organism-based; settings: in vivo
[27] = Apparent oral clearance in healthy human at 25 mg, po administered as single dose; type: ADME, organism-based; settings: in vivo; method in brief: as §3
[28] = system: Homo sapiens; assay: Ratio of Cmax in human at 50 mg, po in presence of 100 mg of ritonavir to Cmax in human at 50 mg, po; type: ADME, organism-based; settings: in vivo
[29] = Apparent volume of distribution at steady state in healthy human at 12.5 mg, po administered as single dose; type: ADME, organism-based; settings: in vivo, read-out: Vss/F; method in brief: as §3
[30] = Drug excretion in healthy human urine assessed as unchanged drug at 75 mg, po administered as single dose by high-pressure liquid chromatography-tandem mass spectrometry/mass spectrometry method; type: ADME, organism-based; settings: read-out: Drug uptake
Method in brief: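 Urine was collected by weight after one oral dose of BILR 355 in PEG solution in fasted healthy males. Intervals were predose blank, 0-6, 6-24 and 24-72 h, with the bladder voided before each. Aliquots were stored at −20°C and assayed by LC-MS/MS. fe = amount of unchanged drug excreted (Ae) as a percentage of the administered dose.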

[31] = AUC (0 to infinity) in healthy human at 5 mg, po administered as single dose coadministered with 100 mg of ritonavir; type: ADME, organism-based; design: dose 5 mg, time infinity, route oral; settings: plasma; method in brief: as §1
[32] = Tmax in healthy human at 25 mg, po administered as single dose coadministered with 100 mg of ritonavir; type: ADME, organism-based; settings: in vivo
[33] = Half life in healthy human at 25 mg, po administered as single dose coadministered with 100 mg of ritonavir; type: ADME, organism-based; settings: in vivo
[34] = system: Homo sapiens; assay: Toxicity in healthy human assessed as occurrence of fatigue at 25 mg, po administered as single dose relative to control; type: organism-based; settings: in vivo

CCN1c2ncc(CCOc3cc[n+]([O-])c4ccccc34)cc2C(=O)N(C)c2cccnc21 [BILR 355]
Activity [1]: 0%
Activity [2]: 0%
Activity [3]: 0%
Activity [4]: 0%
Activity [5]: 0%
Activity [6]: 0%
Activity [7]: 16.7%
Activity [8]: 0%
CL/F [9]: 112 mL/min
CL/F [10]: 138 mL/min
MRT [11]: 18.1 h
MRT [12]: 16.7 h
MRT [13]: 18.7 h
Vd/F [14]: 97.6 L
Vd/F [15]: 104 L
Vd/F [16]: 114 L
Vd/F [17]: 100 L
Vd/F [18]: 105 L
Ratio [19]: 31.1
Activity [20]: 0%
Activity [21]: 0%
Activity [22]: 0%
AUC(0-t) [23]: 13.6 ng·h/mL
AUC(0-t) [24]: 56.2 ng·h/mL
Tmax [25]: 0.667 h
half-life [26]: 5.02 h
CL/F [27]: 3400 mL/min
Ratio [28]: 2.9
Vd/F [29]: 1460 L
dose excreted [30]: 0.602%
AUC(0-inf) [31]: 707 ng·h/mL
Tmax [32]: 1.75 h
half-life [33]: 11.5 h
Activity [34]: 0%
